Data: ChEMBL document CHEMBL4765236, “Insights into the Antimicrobial Activity and Cytotoxicity of Engineered α-Helical Peptide Amphiphiles” (J Med Chem, 2016)
The source made the active and inactive calls. The rule behind the calls is not given here.

What was measured:
Cell membrane [1] = test: Induction of outer membrane permeabilization in Escherichia coli O157:H7 CICC 21530 assessed as increase in fluorescence intensity at 7.5 uM by NPN-dye based fluorescence assay; type: subcellular
Staphylococcus aureus [2] = test: Induction of morphological changes in Staphylococcus aureus ATCC 29213 assessed as membrane alteration at 1 times MIC after 60 mins by TEM analysis; type: functional, organism-based
Staphylococcus aureus [3] = test: Induction of morphological changes in Staphylococcus aureus ATCC 29213 assessed as intracellular changes at 1 times MIC after 60 mins by TEM analysis; type: functional, organism-based
Escherichia coli [4] = test: Induction of morphological changes in Escherichia coli O157:H7 CICC 21530 assessed as intracellular changes at 1 times MIC after 60 mins by TEM analysis; type: functional, organism-based
Escherichia coli [5] = test: Induction of morphological changes in Escherichia coli O157:H7 CICC 21530 assessed as outflow of cytoplasm at 1 times MIC after 60 mins by TEM analysis; type: functional, organism-based
Cell membrane [6] = test: Induction of cell membrane disruption in Staphylococcus aureus ATCC 29213 assessed as spread of fluorescent signal across membrane surface at 1 times MIC in presence of FITC-labelled compound after 30 mins by confocal laser-scanning microscope analysis; type: subcellular
Lipopolysaccharide (LPS) = test: Displacement of BODIPYTM-TR-cadaverine from Escherichia coli O111:B4 LPS by fluorescence spectroscopic analysis; conditions: dose 0.25-4 µM
Summary of the method: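 LPS-binding dye displacement: LPS (25 µg/mL) and BODIPY-TR-cadaverine (2.5 µg/mL) in tris buffer pH 7.4. An equal volume of peptide solution was added and the rise in fluorescence was recorded at excitation 580 nm and emission 620 nm. Melittin served as positive control. Each test was run independently in triplicate.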

RAW264.7 = test: Antiinflammatory activity against mouse RAW264.7 cells assessed as inhibition of LPS-induced nitric oxide production at 32 uM measured after 24 hrs by Griess reagent based ELISA; type: functional, cell-based
Summary of the method: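 RAW264.7 cells plated at 1-2 × 10^5 cells/mL and stimulated with 500 ng/mL LPS with or without peptide (0.5-64 µM) for 24 h at 37 °C. Controls were untreated cells and LPS alone. TNF-α in the supernatant measured by ELISA. NO measured by Griess reagent (1% sulfanilamide, 0.1% naphthylethylenediamine, 5% phosphoric acid).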

HepG2 [7] = test: Induction of morphological changes in human HepG2 cells assessed as decrease in adhesive monolayer at 32 uM after 24 hrs by inverted microscope analysis; type: functional, cell-based
HepG2 [8] = test: Induction of morphological changes in human HepG2 cells assessed as roughness of cell membrane at 32 uM after 24 hrs by SEM analysis; type: functional, cell-based
HepG2 [9] = test: Induction of morphological changes in human HepG2 cells assessed as appearance of crimped boundaries at 32 uM after 24 hrs by SEM analysis; type: functional, cell-based
HepG2 [10] = test: Induction of morphological changes in human HepG2 cells assessed as appearance of rounded cells at 32 uM after 24 hrs by SEM analysis; type: functional, cell-based
HepG2 [11] = test: Induction of morphological changes in human HepG2 cells assessed as cell disruption at 32 uM after 24 hrs by SEM analysis; type: functional, cell-based
HepG2 [12] = test: Induction of morphological changes in human HepG2 cells assessed as shriveled cells at 32 uM after 24 hrs by SEM analysis; type: functional, cell-based
HepG2 [13] = test: Induction of morphological changes in human HepG2 cells assessed as cytoskeleton damage at 32 uM after 24 hrs by SEM analysis; type: functional, cell-based
HepG2 [14] = test: Induction of apoptosis in human HepG2 cells assessed as nuclei condensation at 32 uM incubated for 2 to 4 hrs by DAPI-staining based confocal microscopy analysis; type: functional, cell-based; conditions: time 2-4 hrs
Summary of the method: (§1)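 HepG2 cells treated with 32 µM peptide for 2, 4 or 8 h and stained with DAPI. Nuclear morphology imaged by confocal microscopy, with untreated cells as control.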

HepG2 [15] = test: Induction of apoptosis in human HepG2 cells assessed as nuclear fragmentation at 32 uM measured after 8 hrs by DAPI staining based confocal microscopy; type: functional, cell-based; summary of the method: as §1
[16] = Drug localization in cell membrane of human HepG2 cells assessed as green fluorescent signal in presence of FITC-labelled peptide at 32 uM measured up to 8 hrs by DAPI staining based confocal microscopy; type: ADME, cell membranes; conditions: hepg2, 8 h
Summary of the method: (§2)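 HepG2 cells incubated with FITC-labelled peptide at 32 µM. Fluorescence distribution imaged by confocal laser-scanning microscopy at intervals (1, 4 and 8 h).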

[17] = Drug localization in nucleus of human HepG2 cells assessed as fluorescent signal in presence of FITC-labelled peptide at 32 uM incubated for 4 hrs by DAPI staining based confocal microscopy; type: ADME, subcellular; conditions: hepg2, 4 h; summary of the method: as §2
[18] = Drug distribution in human HepG2 cells assessed as fluorescence signal in presence of FITC-labelled peptide at 32 uM measured after 8 hrs by DAPI staining based confocal microscopy; type: ADME, cell-based; conditions: hepg2, 8 h; summary of the method: as §2
HepG2 [19] = test: Induction of ROS generation in human HepG2 cells assessed as increase in visual fluorescence intensity up to 32 uM measured at 2 hr by DCFH-DA staining-based fluorescence analysis; type: functional, cell-based; conditions: dose microM <=32, time 2.0 hrs
HepG2 [20] = test: Induction of ROS generation in human HepG2 cells assessed as increase in fluorescence intensity up to 32 uM by DCFH-DA staining-based fluorescence analysis; type: functional, cell-based; conditions: dose microM <=32, time 8.0 hrs, TDE = time-dependent effect
Staphylococcus aureus [21] = test: Bactericidal activity against Staphylococcus aureus ATCC 29213 assessed as bacterial killing at 1 times MIC measured within 5 mins by time kill assay; type: functional, organism-based; conditions: time min <5
Summary of the method: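 Log-phase S. aureus 29213 exposed to peptide at 1 × MIC in 10 mM PBS pH 7.4 at 37 °C for 0-90 min. Aliquots taken at fixed intervals, diluted and plated on nutrient agar, and colonies counted after 18 h at 37 °C. Average of three independent assays.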

**Q.** Which results are given for H-WGEAFSAGVHRLANGGNG-NH2?
**A.** Activity (Cell membrane [1]): inactive; Activity (Staphylococcus aureus [2]): Active; Activity (Staphylococcus aureus [3]): Active; Activity (Escherichia coli [4]): Active

**Q.** For H-WLRAFRRLVRRLARGLRR-NH2, which Activity (Escherichia coli [5]) is on record?
**A.** Active

**Q.** What about the Activity (Cell membrane [6]) of the same substance?
**A.** Active

**Q.** What about the Activity (Lipopolysaccharide (LPS)) of the same substance?
**A.** Active

**Q.** And the Activity (RAW264.7)?
**A.** Active

**Q.** What about the Activity (HepG2 [7]) of the same substance?
**A.** Active

**Q.** And the Activity (HepG2 [8])?
**A.** Active

**Q.** What about the Activity (HepG2 [9]) of the same substance?
**A.** Active

**Q.** What about the Activity (HepG2 [10]) of the same substance?
**A.** Active

**Q.** And the Activity (HepG2 [11])?
**A.** Active

**Q.** And the Activity (HepG2 [12])?
**A.** Active

**Q.** And the Activity (HepG2 [13])?
**A.** Active

**Q.** And the Activity (HepG2 [14])?
**A.** Active

**Q.** What about the Activity (HepG2 [15]) of the same substance?
**A.** Active

**Q.** And the Drug uptake [16]?
**A.** Active

**Q.** What about the Drug uptake [17] of the same substance?
**A.** Active

**Q.** What about the Drug uptake [18] of the same substance?
**A.** Active

**Q.** And the Activity (HepG2 [19])?
**A.** Active

**Q.** What about the Activity (HepG2 [20]) of the same substance?
**A.** Tde

**Q.** What about the Activity (Staphylococcus aureus [21]) of the same substance?
**A.** Active
